Assay results reported in the RNAGym collection of RNA variant scans (doi:10.1126/science.aae0568).
Variants at the floor of the assay were thinned out.

B1: tRNA (parent)
chain: GUUCCGUUGGCGUAAUGGUAACGCGUCUCCCUCCUAAGGAGAAGACUGCGGGUUCGAGUCCCGUACGGAACG

Variants of: B1
Assay: yeast fitness relative to wild type (ratio to wild type); higher = fitter; tRNA-Arg(CCU), competitive growth, 37 C, YPD
How it was run: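 Genotype frequency changes were the basis for Darwinian fitness relative to wild type. The frequencies came from 100-nucleotide paired-end sequencing of gene amplicons from the start population and each end population of pooled yeast strains with tRNA-Arg(CCU) gene variants at the native locus. Competition ran in YPD at 37°C for 24 hours in six replicates, genotypes needed ≥ 100 starting reads, and estimates < 0.5 were set to 0.5.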

Question: Which yeast fitness does the source give for U8G G18C C49U G58A G67A here?
Answer: ≤ 0.5

Question: Which yeast fitness does the source give for U8G A21U C27G C49U here?
Answer: 0.687

Question: With G9A A40C U54C as the variant, how does the yeast fitness read?
Answer: 0.753

Question: For G9A A37C, which yeast fitness is on record?
Answer: 0.918

Question: Which yeast fitness does the source give for U8G G12C G39A here?
Answer: ≤ 0.5

Question: For U8G G17A A20C C22G C29G C34G C60U C62U A69G, which yeast fitness is on record?
Answer: ≤ 0.5

Question: For U8G C30G C33G C61A A69U, which yeast fitness is on record?
Answer: ≤ 0.5

Question: Which yeast fitness does the source give for U8C U13C C27A here?
Answer: 0.574

Question: For U8C U32A A40U G41C C46A G52A, which yeast fitness is on record?
Answer: ≤ 0.5

Question: Which yeast fitness does the source give for U8C U35G here?
Answer: 0.693

Question: With U8C U35A as the variant, how does the yeast fitness read?
Answer: 0.6

Question: With G9A A14C C27U C46U G52C as the variant, how does the yeast fitness read?
Answer: 0.53

Question: Which yeast fitness does the source give for G9A A15G U16A G23C A69C here?
Answer: ≤ 0.5

Question: Which yeast fitness does the source give for U8G A20U U53G C66G A70G here?
Answer: ≤ 0.5

Question: Which yeast fitness does the source give for G9A A21U C66G here?
Answer: ≤ 0.5

Question: Which yeast fitness does the source give for U8G A21G here?
Answer: 0.582

Question: Which yeast fitness does the source give for G9A A14C G58A here?
Answer: 0.546

Question: Which yeast fitness does the source give for U8G C24A C30G A40G U47G here?
Answer: ≤ 0.5

Question: With G9A A14G G56A G67A as the variant, how does the yeast fitness read?
Answer: ≤ 0.5

Question: With G9A A15C A69U as the variant, how does the yeast fitness read?
Answer: 0.86

Question: For U8G U13A A43G U53A, which yeast fitness is on record?
Answer: 0.58

Question: For G9A A14U C34G A37C, which yeast fitness is on record?
Answer: ≤ 0.5

Question: For U8G A21G C27A U35A C62A A65C G67A, which yeast fitness is on record?
Answer: ≤ 0.5

Question: For U8G C34U A40C, which yeast fitness is on record?
Answer: 0.591

Question: Which yeast fitness does the source give for U8G A15C G18C C49U U64A A69U here?
Answer: ≤ 0.5

Question: With G9A A37C G67C as the variant, how does the yeast fitness read?
Answer: ≤ 0.5

Question: Which yeast fitness does the source give for G9A A21C C34A A43G here?
Answer: ≤ 0.5

Question: Which yeast fitness does the source give for U8C U13A C24U C29G C33A U47A C55U A65C here?
Answer: 0.787

Question: For G9A A21U C31G, which yeast fitness is on record?
Answer: 0.573

Question: Which yeast fitness does the source give for U8C U16C C29G here?
Answer: ≤ 0.5

Question: For U8G C33A A37U G38C, which yeast fitness is on record?
Answer: 0.529

Question: With U8C U19C U54A as the variant, how does the yeast fitness read?
Answer: 0.542

Question: Which yeast fitness does the source give for G9A A21G C29G C34G here?
Answer: ≤ 0.5

Question: For U8C G68U A69C, which yeast fitness is on record?
Answer: ≤ 0.5

Question: Which yeast fitness does the source give for G9A A36G G68U here?
Answer: 0.743

Question: For U8C G50A A65C, which yeast fitness is on record?
Answer: 0.603

Question: With U8C U13G C22U C49A A69C as the variant, how does the yeast fitness read?
Answer: ≤ 0.5

Question: For U8C G63A, which yeast fitness is on record?
Answer: 0.864

Question: For U8G U19A U54A A57U G68C, which yeast fitness is on record?
Answer: ≤ 0.5

Question: Which yeast fitness does the source give for U8G U32C C33G here?
Answer: ≤ 0.5

Question: Which yeast fitness does the source give for U8G G9A U19G U53C C60A here?
Answer: ≤ 0.5

Question: Which yeast fitness does the source give for U8G C22U A69U here?
Answer: 0.731

Question: For U8G A21C U64A, which yeast fitness is on record?
Answer: 0.516

Question: With U8G G50C U64G as the variant, how does the yeast fitness read?
Answer: 0.56

Question: With U8G C22A C27U A40U as the variant, how does the yeast fitness read?
Answer: ≤ 0.5

Question: For U8G U13A C34G, which yeast fitness is on record?
Answer: ≤ 0.5

Question: For G9A A14G C61U A70G, which yeast fitness is on record?
Answer: ≤ 0.5

Question: With U8C G25C C49A as the variant, how does the yeast fitness read?
Answer: 0.515

Question: With U8G G38C G67U as the variant, how does the yeast fitness read?
Answer: 0.529

Question: For U8G G12C C55A, which yeast fitness is on record?
Answer: ≤ 0.5

Question: For U8G C11G U32A C55U G67C, which yeast fitness is on record?
Answer: ≤ 0.5

Question: Which yeast fitness does the source give for G9A A20G C49U here?
Answer: 0.847

Question: With U8C U32C G44A A69U as the variant, how does the yeast fitness read?
Answer: 0.724

Question: With U8G C29U C31U U54G A65U G67A as the variant, how does the yeast fitness read?
Answer: ≤ 0.5

Question: For G9A A21C G52A G56C C62G C66U, which yeast fitness is on record?
Answer: ≤ 0.5

Question: With G9A A20G as the variant, how does the yeast fitness read?
Answer: 1.05

Question: For U8G U26A G68C, which yeast fitness is on record?
Answer: ≤ 0.5

Question: Which yeast fitness does the source give for G9A A21U C31G G63A C66A here?
Answer: ≤ 0.5

Question: For U8C G52A G67A, which yeast fitness is on record?
Answer: ≤ 0.5

Question: With U8G A20U G44C A57G as the variant, how does the yeast fitness read?
Answer: ≤ 0.5

Question: With U8G U26A G67C as the variant, how does the yeast fitness read?
Answer: ≤ 0.5

Question: For G9A A36G A43G, which yeast fitness is on record?
Answer: 0.748

Question: With U8G G52A as the variant, how does the yeast fitness read?
Answer: 0.512

Question: Which yeast fitness does the source give for G9A A37C A43C here?
Answer: 0.524

Question: Which yeast fitness does the source give for U8G A37C U64A A70C here?
Answer: ≤ 0.5

Question: Which yeast fitness does the source give for U8G G38A A69U here?
Answer: 0.507

Question: With G9A A40C G48C A57G as the variant, how does the yeast fitness read?
Answer: ≤ 0.5

Question: With U8C U16A as the variant, how does the yeast fitness read?
Answer: 0.934

Question: With U8G U35C as the variant, how does the yeast fitness read?
Answer: 0.767

Question: With U8G U35G as the variant, how does the yeast fitness read?
Answer: ≤ 0.5

Question: With U8G C29G G38C G44A as the variant, how does the yeast fitness read?
Answer: 0.803

Question: With U8G U19C C46A as the variant, how does the yeast fitness read?
Answer: 0.853

Question: For U8G A14U G50A A57U G68C, which yeast fitness is on record?
Answer: ≤ 0.5

Question: With U8G C46G A57U as the variant, how does the yeast fitness read?
Answer: ≤ 0.5

Question: Which yeast fitness does the source give for U8G C46G here?
Answer: 0.593

Question: Which yeast fitness does the source give for U8G C11U U64A A70C here?
Answer: 0.619

Question: For U8C U54C, which yeast fitness is on record?
Answer: 0.915

Question: Which yeast fitness does the source give for U8G U32C C33G A43U G48C C55A here?
Answer: ≤ 0.5

Question: For U8C U59A C66A, which yeast fitness is on record?
Answer: ≤ 0.5

Question: Which yeast fitness does the source give for U8G U28C G38C C62U here?
Answer: ≤ 0.5

Question: With G9A A37C U54C G67C as the variant, how does the yeast fitness read?
Answer: ≤ 0.5

Question: For U8G C31U C33G U47A G50U, which yeast fitness is on record?
Answer: 0.608

Question: For U8G U19A U54A A57U C66U, which yeast fitness is on record?
Answer: 0.576

Question: Which yeast fitness does the source give for U8C G44C here?
Answer: 0.911
